Bioassay records from PubChem.
Only some compounds are listed: those with a hit (about 2.2% of all), similar ones and a draw of the others.
Hck Nef HTS – inhibitors of human Hck kinase activated by Nef; P08631; Recombinant Hck-YEEI plus Nef, Z-Lyte FRET kinase assay; inhibition, % at 20 µM; actives 0.68% (n = 220,000);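 active means Hck-Nef kinase inhibition above about 50%, limit read from the data; inactive means inhibition below that limit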
Runt-CBFb FRET – inhibitors of human RUNX1 Runt domain binding to CBFb | Q01196+Q13951 | Cerulean-Runt/Venus-CBFb FRET ratio 530/480, 1 h | inhibition, % at 20 µM | actives 0.46% (n = 220,000) | AID 1496;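 active means inhibition over about 50% at 20 µM in the single-dose screen, limit read from the data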
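Measured by: fluorescence energy transfer, 422 nm excitation, 530/480 nm emission; Assay system: Cerulean-Runt domain; Medium: Tris pH 7.5 buffer with BSA; Measure: loss of energy transfer signal; Controls: 5 µM unlabeled CBFb as full-inhibition high control; Incubation: protein complex preformed 1 h, compound exposure 1 h, room temperature, dark.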
PERK inh – human PERK inhibition, primary cell-based screen. actives 0.17% (n = 220,000). CHO PERK-DD fusion, SEAP luminescence translation reporter. AID 1416. Q9NZJ5. inhibition, % at 5.6 µM;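 active means inhibition above the mean inhibition of all tested compounds plus 3 SD, set separately per screening campaign, cut at about 2.9% in these data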;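 further: PERK kinase domain activated by AP20187 dimerizer at 100 nM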
Target sequence (Q9NZJ5 whole entry, looked up, the tested form may be a part): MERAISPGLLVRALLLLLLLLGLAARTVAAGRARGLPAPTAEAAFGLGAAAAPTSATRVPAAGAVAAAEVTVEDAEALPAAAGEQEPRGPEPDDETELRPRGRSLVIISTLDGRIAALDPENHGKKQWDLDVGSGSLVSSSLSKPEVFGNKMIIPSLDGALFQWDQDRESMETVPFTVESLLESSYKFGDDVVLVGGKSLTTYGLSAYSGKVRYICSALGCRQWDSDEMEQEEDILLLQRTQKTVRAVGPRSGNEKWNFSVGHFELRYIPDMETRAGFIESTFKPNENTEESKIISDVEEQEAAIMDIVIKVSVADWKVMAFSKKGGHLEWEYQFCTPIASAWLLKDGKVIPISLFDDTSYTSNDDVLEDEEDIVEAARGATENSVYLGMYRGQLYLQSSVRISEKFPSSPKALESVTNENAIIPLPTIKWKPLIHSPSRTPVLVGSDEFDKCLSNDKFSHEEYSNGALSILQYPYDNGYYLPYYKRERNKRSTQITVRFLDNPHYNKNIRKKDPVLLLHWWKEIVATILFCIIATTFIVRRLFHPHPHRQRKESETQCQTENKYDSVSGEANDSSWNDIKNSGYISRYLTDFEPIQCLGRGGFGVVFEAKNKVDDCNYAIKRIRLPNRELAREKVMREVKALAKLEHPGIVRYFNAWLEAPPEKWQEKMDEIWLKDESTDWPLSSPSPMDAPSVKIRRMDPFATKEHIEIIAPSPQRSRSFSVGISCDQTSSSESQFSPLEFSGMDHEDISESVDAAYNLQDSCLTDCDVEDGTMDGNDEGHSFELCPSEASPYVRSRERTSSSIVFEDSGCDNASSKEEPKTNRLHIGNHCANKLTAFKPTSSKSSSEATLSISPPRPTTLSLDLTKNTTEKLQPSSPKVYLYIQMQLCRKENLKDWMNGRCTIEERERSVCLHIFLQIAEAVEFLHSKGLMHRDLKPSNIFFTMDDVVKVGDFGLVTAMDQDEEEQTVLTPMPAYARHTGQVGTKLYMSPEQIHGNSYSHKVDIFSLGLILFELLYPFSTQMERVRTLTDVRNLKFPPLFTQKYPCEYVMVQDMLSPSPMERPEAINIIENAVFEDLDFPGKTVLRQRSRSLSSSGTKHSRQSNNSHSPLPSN
eIF4E 4G PPI – blocks eIF4E binding to eIF4G | inhibition, % at 21.7 µM | P63073+Q04637 | actives 0.37% (n = 220,000) | TR-FRET eIF4E-eIF4GI(517-606) binding, 2 h;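 active means inhibition above about 30%, limit read from the data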
Runt-SMMHC FRET – Runt domain-CBFb-SMMHC interaction inhibition | Cerulean-Runt/Venus-CBFb-SMMHC FRET ratio 530/480, 1 h | actives 0.74% (n = 220,000) | Q01196+Q13951 | AID 1434 | inhibition, % at 20 µM;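 active means mean inhibition across duplicate retests at 20 µM reaching about 50%, limit read from the data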;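 further: inhibitors lower the FRET ratio by blocking Runt binding to CBFb-SMMHC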
RanGTP-Impb inh – disruptors of Ran-importin-beta complex formation – biochemical, FRET, CFP-Ran, YFP-importin-beta, homogeneous, primary screen; cell-free CFP-Ran/YFP-importin-beta FRET ratio; inhibition, % (no concentration beside the values); actives 1.1% (n = 300,000); AID 2216;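 active means more than half of the replicate wells show a fall in the fluorescence ratio signal beyond about 16%, limit read from the data, passing the limit was not always enough; inconclusive means exactly half of the replicate wells pass the set limit; inactive means fewer than half of replicates pass the limit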
Hck-Nef confirm – confirmation of Hck-Nef kinase inhibitors | shares compounds with Hck Nef HTS | calls only at 10 µM | actives 28% (n = 1,300) | Recombinant Hck-YEEI:Nef, Z-Lyte FRET kinase assay;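 active means average inhibition of at least 50%, with Z-scores no higher than 3 in both the phospho-tyrosine peptide and fluorescence counterscreens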
A number is an active result; [ ] = remark or other dose.

For Cc1ccnc(NC(=O)c2ccc(S(=O)(=O)N3CCC(C)CC3)cc2)c1 the results were RanGTP-Impb inh inactive.
For CCOC(=O)c1ccc(NC(=O)Cn2ncc(Cl)c(Cl)c2=O)cc1 the results were Hck Nef HTS 59, Runt-CBFb FRET inactive, PERK inh inactive, eIF4E 4G PPI inactive, Runt-SMMHC FRET inactive, RanGTP-Impb inh inactive and Hck-Nef confirm active.
O=C(COc1ccc(/C=N/NC(=O)c2cc3ccccc3o2)cc1Cl)Nc1ccccc1 was read as Hck Nef HTS 86, Runt-CBFb FRET inactive, PERK inh inactive, eIF4E 4G PPI inactive, Runt-SMMHC FRET inactive, RanGTP-Impb inh inactive and Hck-Nef confirm active.
For O=C(/C=C/c1ccc(F)cc1)NC(=S)Nc1ccccc1C(=O)NC1CCCCC1 the results were Hck Nef HTS inactive, Runt-CBFb FRET inactive, PERK inh inactive, eIF4E 4G PPI inactive, Runt-SMMHC FRET inactive and RanGTP-Impb inh inactive.
`CCC(C)n1c(=N)c(C#N)cc2c(=O)n3cc(C)ccc3nc21` (stereo not drawn) gave Hck Nef HTS inactive, PERK inh inactive, eIF4E 4G PPI inactive and RanGTP-Impb inh inactive.
Cc1ccc(O)c(N=Cc2cc(Cc3ccccc3)cc([N+](=O)[O-])c2O)c1 was read as Hck Nef HTS 62, Runt-CBFb FRET inactive, PERK inh inactive, eIF4E 4G PPI inactive, Runt-SMMHC FRET inactive, RanGTP-Impb inh inactive and Hck-Nef confirm inactive.
For O=C(COc1ccc2ccccc2c1)NNC(=O)c1ccc([N+](=O)[O-])cc1 the results were Hck Nef HTS inactive, Runt-CBFb FRET inactive, PERK inh inactive, eIF4E 4G PPI inactive, Runt-SMMHC FRET inactive and RanGTP-Impb inh inactive.
For CC1(C)CC2CC(C)(CN2C(=O)c2cc(-c3ccc(O)cc3)on2)C1 (stereo not drawn) the results were RanGTP-Impb inh inactive.
CCOC(=O)C1=C(C)NC(C)=C(C(=O)OCC)C1c1ccc(Br)o1 was read as Hck Nef HTS inactive, Runt-CBFb FRET inactive, PERK inh inactive, eIF4E 4G PPI inactive, Runt-SMMHC FRET inactive and RanGTP-Impb inh inactive.
O=c1[nH][nH]c2c(N=Cc3ccccc3O)ccc(F)c12 was read as Hck Nef HTS 59.7, Runt-CBFb FRET inactive, PERK inh inactive, eIF4E 4G PPI inactive, Runt-SMMHC FRET inactive and Hck-Nef confirm inactive.
`CCP(=O)(CC)C(C)(C)CP(=O)(c1ccccc1)c1ccccc1` gave Hck Nef HTS inactive, PERK inh inactive, eIF4E 4G PPI inactive, Runt-SMMHC FRET inactive and RanGTP-Impb inh inactive.
Screening COc1ccccc1CNS(=O)(=O)c1ccc(Cl)s1 returned RanGTP-Impb inh inactive.
O=c1oc2c3c4c(cc2c2c1CCC2)OCCN4CCC3 was read as Hck Nef HTS 97, Runt-CBFb FRET 83, PERK inh inactive, eIF4E 4G PPI inactive and Runt-SMMHC FRET 53.
COc1ccc2oc(=O)c(C(=O)NCc3ccc(F)cc3)cc2c1 was read as RanGTP-Impb inh inactive.
Screening Cc1ccc(-c2nnc(SCC(=O)NCC3CCCO3)n2C)cc1 (stereo not drawn) returned Hck Nef HTS inactive, Runt-CBFb FRET inactive, PERK inh inactive, eIF4E 4G PPI inactive, Runt-SMMHC FRET inactive and RanGTP-Impb inh inactive.
Screening O=S(=O)([N-]c1nc2ccccc2nc1-[n+]1ccccc1)c1ccccc1 returned Hck Nef HTS inactive, Runt-CBFb FRET inactive, PERK inh inactive, eIF4E 4G PPI inactive, Runt-SMMHC FRET inactive and RanGTP-Impb inh inactive.
Screening COc1ccc(CNC(=O)CSc2nn3c(=O)c(C(C)(C)C)nnc3s2)cc1OC returned Hck Nef HTS inactive, Runt-CBFb FRET inactive, PERK inh inactive, eIF4E 4G PPI inactive, Runt-SMMHC FRET inactive and RanGTP-Impb inh inactive.
`CC1C(=O)CCN(C(C)C)C1C` (stereo not drawn) gave Hck Nef HTS inactive, Runt-CBFb FRET inactive, PERK inh inactive, eIF4E 4G PPI inactive, Runt-SMMHC FRET inactive and RanGTP-Impb inh inactive.
Screening CCOC(=O)c1ccc2ncc(C(=O)OCC)c(Nc3ccc(N4CCOCC4)cc3)c2c1 returned Hck Nef HTS 73, Runt-CBFb FRET inactive, PERK inh inactive, eIF4E 4G PPI inactive, Runt-SMMHC FRET inactive, RanGTP-Impb inh inactive and Hck-Nef confirm active.
COc1ccc2nc(-n3c(O)c(C4=c5ccccc5=NC4=O)[nH]c3=S)sc2c1 was read as Hck Nef HTS 103, Runt-CBFb FRET inactive, PERK inh inactive, eIF4E 4G PPI 52[fluorescence artefact?], Runt-SMMHC FRET inactive, RanGTP-Impb inh inactive and Hck-Nef confirm active.
For COc1ccc(Cn2c(O)c(C=Nc3ccccc3C(=O)O)c3ccccc3c2=O)cc1 the results were Hck Nef HTS inactive, Runt-CBFb FRET inactive, PERK inh inactive, eIF4E 4G PPI inactive, Runt-SMMHC FRET inactive and RanGTP-Impb inh inactive.
Cc1cc(C)nc(SCc2nnc(SCC#N)n2-c2cccc(Cl)c2)n1 was read as Hck Nef HTS inactive, Runt-CBFb FRET inactive, PERK inh inactive, eIF4E 4G PPI inactive, Runt-SMMHC FRET inactive and RanGTP-Impb inh inactive.
`CCn1nc(NC(=O)C2CCCO2)c2cc3cccc(C)c3nc21` (stereo not drawn) gave Hck Nef HTS 55, Runt-CBFb FRET inactive, PERK inh inactive, eIF4E 4G PPI inactive, Runt-SMMHC FRET 81, RanGTP-Impb inh 58 and Hck-Nef confirm inactive.
`COc1ccc(C2=CC3=C(Br)C(=O)C(C)(OC(=O)c4ccco4)C(=O)C3=CO2)cc1` (stereo not drawn) gave Hck Nef HTS 92, Runt-CBFb FRET inactive, eIF4E 4G PPI inactive, Runt-SMMHC FRET inactive, RanGTP-Impb inh inactive and Hck-Nef confirm active.
COc1ccccc1-n1cnc2cc(C(=O)NCCCN3CCOCC3)ccc21 was read as Hck Nef HTS inactive, Runt-CBFb FRET inactive, PERK inh inactive, eIF4E 4G PPI inactive, Runt-SMMHC FRET inactive and RanGTP-Impb inh inactive.
N#CCCN(C(=O)Nc1ccccc1)c1ccccc1 was read as Hck Nef HTS inactive, Runt-CBFb FRET inactive, PERK inh inactive, eIF4E 4G PPI inactive, Runt-SMMHC FRET inactive and RanGTP-Impb inh inactive.
Fc1cccc(Cl)c1CSc1nnc(CN2CCOCC2)n1-c1ccccc1 was read as Hck Nef HTS 95.9, Runt-CBFb FRET inactive, PERK inh inactive, eIF4E 4G PPI inactive, Runt-SMMHC FRET inactive, RanGTP-Impb inh inactive and Hck-Nef confirm inactive.
`C/C=C\C=C\C(=O)N1CC2(CC(c3cccc(NC(=O)CC(c4ccccc4)c4ccccc4)c3)=NO2)C[C@H]1C(N)=O` (stereo partly drawn) gave Hck Nef HTS 77.7, Runt-CBFb FRET inactive, eIF4E 4G PPI inactive, Runt-SMMHC FRET inactive, RanGTP-Impb inh inactive and Hck-Nef confirm inactive.
CC(=O)N1CCN=C1SCc1ccc(F)cc1 was read as Hck Nef HTS inactive, Runt-CBFb FRET inactive, PERK inh inactive, eIF4E 4G PPI inactive, Runt-SMMHC FRET inactive and RanGTP-Impb inh inactive.
